Data set [1] in a line: Ratio of drug level in tumor to kidney in athymic NCr mouse xenografted with human OVCAR-3 cells at 180 uCi, ip administered 9 days after tumor implantation as six fractionated doses every 4 days measured after 1.5 hrs by gamma counting. It is filed as ADME, organism-based. Conditions: in vivo.
Data set [2] in a line: Stability in human OVCAR-3 cells expressing androgen receptor assessed as compound degradation at 0.1 uCi/mL up to 4 hrs by silica gel instant thin layer chromatography. It is filed as ADME, cell-based. Conditions: read-out: Activity.
The nature of data set [3]: Biodistribution in peritoneum of athymic NCr mouse xenografted with human OVCAR-3 cells at 1.12 uCi, ip after 1.5 hrs by gamma counting. Conditions: in vivo. The format is ADME, organism-based.
Data set [4] is described as follows: Chemical stability in phosphate buffer saline at 0.85 uCi after 1265 mins by HPLC analysis. It is filed as physicochemical.
Data set [5] is described as follows: Stability in human OVCAR-3 cells expressing androgen receptor assessed as assessed as compound degradation at 0.01 to 5 uCi/mL up to 24 hrs by silica gel instant thin layer chromatography. The format is ADME, cell-based. Conditions: read-out: Activity.
In data set [6] the test system is OVCAR-3. The data set is described as follows: Cellular uptake in human OVCAR-3 cells xenografted in athymic NCr mouse assessed as [125I]UdR retention per cell at an average 39.5 uCi/dose, ip administered 9 days after tumor implantation as six fractionated doses every 4 days measured after 2 weeks of last dose by gamma counting. Conditions: in vivo, 336 h. The format is ADME, organism-based. The gist of the method: (§1)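 OVCAR-3-bearing and healthy athymic mice given fractionated ip doses on the six-dose every-4-days schedule; tissues, tumor and lavaged cells γ-counted at necropsy, %ID/g; DNA-bound 125I in cells measured as cpm/cell.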
For orientation: Xenograft models place foreign cells or tissue in a host animal.

Data set [7] in a line: Ratio of drug level in tumor to liver in athymic NCr mouse xenografted with human OVCAR-3 cells at 180 uCi, ip administered 9 days after tumor implantation as six fractionated doses every 4 days measured after 24 hrs by gamma counting. It is filed as ADME, organism-based. Conditions: in vivo.
The nature of data set [8]: Ratio of drug level in tumor to liver in athymic NCr mouse xenografted with human OVCAR-3 cells at 180 uCi, ip administered 9 days after tumor implantation as six fractionated doses every 4 days measured after 48 hrs by gamma counting. It is filed as ADME, organism-based. Particulars: in vivo.
Data set [9] concerns OVCAR-3. The experiment in a line: Antitumor activity against human OVCAR-3 cells xenografted in athymic NCr mouse assessed as number of nonadherent cancer cells in peritoneum at 180 uCi, ip administered 9 days after tumor implantation as six fractionated doses every 4 days measured after 2 weeks of last dose by gamma counting. It is filed as functional. The gist of the method: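 OVCAR-3 ip xenografts in athymic mice; six fractionated ip doses every 4 days, total 180 μCi/mouse, with PBS or vehicle ip controls. Nonadherent tumor cells recovered by peritoneal lavage at necropsy, counted and pellet-weighed.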

Data set [10] can be described thus: Ratio of drug level in tumor to uterus in athymic NCr mouse xenografted with human OVCAR-3 cells at 180 uCi, ip administered 9 days after tumor implantation as six fractionated doses every 4 days measured after 1.5 hrs by gamma counting. The format is ADME, organism-based. Conditions: in vivo.
Data set [11] in a line: Ratio of drug level in tumor to kidney in athymic NCr mouse xenografted with human OVCAR-3 cells at 180 uCi, ip administered 9 days after tumor implantation as six fractionated doses every 4 days measured after 48 hrs by gamma counting. The format is ADME, organism-based. Particulars: in vivo.
Data set [12] has as its target T1, Sex hormone-binding globulin (Homo sapiens, UniProt P04278).
T1 sequence (P04278 whole entry): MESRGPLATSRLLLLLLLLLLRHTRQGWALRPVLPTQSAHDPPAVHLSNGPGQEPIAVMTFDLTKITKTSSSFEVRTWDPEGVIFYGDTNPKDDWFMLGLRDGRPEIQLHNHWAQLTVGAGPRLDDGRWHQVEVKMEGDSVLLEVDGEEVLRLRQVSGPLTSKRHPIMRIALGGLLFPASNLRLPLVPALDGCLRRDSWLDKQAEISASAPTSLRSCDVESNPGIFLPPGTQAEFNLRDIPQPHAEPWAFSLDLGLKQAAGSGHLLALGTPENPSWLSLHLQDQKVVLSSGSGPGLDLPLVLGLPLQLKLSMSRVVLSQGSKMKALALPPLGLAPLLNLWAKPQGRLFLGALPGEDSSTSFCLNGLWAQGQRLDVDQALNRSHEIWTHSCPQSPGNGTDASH
The data set is described as follows: Binding affinity to human sex hormone binding globulin assessed as intact compound remaining at 10 to 20 uCi/mL after 60 mins by instant thin layer chromatography. It is filed as ADME. Particulars: read-out: Stability.

A short description of data set [13]: Ratio of drug level in tumor to spleen in athymic NCr mouse xenografted with human OVCAR-3 cells at 180 uCi, ip administered 9 days after tumor implantation as six fractionated doses every 4 days measured after 24 hrs by gamma counting. It is filed as ADME, organism-based. Particulars: in vivo.
The nature of data set [14]: Stability in mouse serum assessed as intact compound remaining at 10 to 20 uCi/mL after 10 mins by size-exclusion HPLC analysis. It is filed as ADME, cell-free. Conditions: read-out: Stability. The method, boiled down: (§2)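 The compound was incubated in mouse serum, which lacks circulating SHBG. Aliquots were analysed on size-exclusion HPLC (TSK3000; phosphate/Na2SO4 buffer, pH 6.8, then an acetonitrile gradient). Extracts were analysed by C18 reversed-phase HPLC to measure intact compound remaining over time.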
Background: Size exclusion chromatography separates by hydrodynamic size, large species first.

The nature of data set [15]: Ratio of drug level in tumor to uterus in athymic NCr mouse xenografted with human OVCAR-3 cells at 180 uCi, ip administered 9 days after tumor implantation as six fractionated doses every 4 days measured after 48 hrs by gamma counting. It is filed as ADME, organism-based. Particulars: in vivo.
The nature of data set [16]: Stability in human OVCAR-3 cells expressing androgen receptor assessed as half life at 0.01 to 5 uCi/mL by silica gel instant thin layer chromatography. It is filed as ADME, cell-based.
Data set [17] addresses T1, Sex hormone-binding globulin. The data set is described as follows: Binding affinity to human sex hormone binding globulin at 10 to 20 uCi/mL after 60 mins by instant thin layer chromatography. Particulars: 1 h. It is filed as ADME.
Data set [18] in a line: Stability in mouse serum assessed as intact compound remaining at 20 uCi after 40 mins by size-exclusion HPLC analysis. It is filed as ADME, cell-free. Particulars: read-out: Stability. The gist of the method:
as §2

In data set [19] the test system is Stomach. The experiment in a line: Biodistribution in stomach of athymic NCr mouse xenografted with human OVCAR-3 cells assessed per gram of tissue at an average 39.5 uCi/dose, ip administered 9 days after tumor implantation as six fractionated doses every 4 days measured after 2 weeks of last dose by gamma counting. It is filed as ADME, organism-based. Conditions: in vivo, 336 h. The method, boiled down: as §1

For data set [20], the system named is LNCaP. The data set is described as follows: Cellular uptake in nonproliferating human LNCAP cells expressing androgen receptor after 48 hrs by gamma counting in presence of 1 uM DHT relative to uptake in absence of DHT. It is filed as ADME, cell-based.
The subject of data set [21] is OVCAR-3. The data set is described as follows: Cellular uptake in human OVCAR-3 cells expressing androgen receptor at 1.75 uCi/mL. The format is ADME, cell-based. Particulars: TDE = time-dependent effect. The gist of the method:
(§3)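 NIH:OVCAR-3 cells in complete RPMI-1640 exposed to the radioligand for 24 h (concentration series) or at 1.75 μCi/mL for set times; medium then replaced and cells cultured further 24–48 h; whole-cell and DNA uptake in cpm/cell.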

Data set [22] can be described thus: Biodistribution in tumor of athymic NCr mouse xenografted with human OVCAR-3 cells assessed per gram of tissue at an average 39.5 uCi/dose, ip administered 9 days after tumor implantation as six fractionated doses every 4 days measured after 2 weeks of last dose by gamma counting. It is filed as ADME, organism-based, Neoplasm. Particulars: in vivo, 336 h. The gist of the method: as §1

Data set [23] concerns OVCAR-3. The experiment in a line: Cellular uptake in human OVCAR-3 cells expressing androgen receptor after 24 hrs. Conditions: ovcar-3, 24 h. The format is ADME, cell-based. The method, boiled down: as §3
Data set [24] deals with Kidney. The data set is described as follows: Biodistribution in kidney of athymic NCr mouse xenografted with human OVCAR-3 cells assessed per gram of tissue at an average 39.5 uCi/dose, ip administered 9 days after tumor implantation as six fractionated doses every 4 days measured after 2 weeks of last dose by gamma counting. The format is ADME, organism-based. Particulars: in vivo, 336 h. The gist of the method: as §1

Broadly, the half-life is the time needed for the level to fall by half in the phase considered. On to `C[C@]12CCC(=O)C[C@@H]1CC[C@@H]1[C@@H]2CC[C@]2(C)[C@@H](OC(=O)CCC(=O)O[C@H]3C[C@H](n4cc([125I])c(=O)[nH]c4=O)O[C@@H]3CO)CC[C@@H]12`, for which the Ratio in [1] was determined as 0.9; in data set [7] it was 65; in [8], 34.4; in data set [10] it was 1.4; in [11] it was 61.8; in data set [13] it was 27.4. For the same compound, the Ratio in data set [15] was 16.6. The metabolised at 4 h, 0.1 uCi/mL in data set [2] amounted to 60%. Besides, the Drug uptake is recorded as 29% in data set [3] and 0.0124 cpm in data set [6]. Also, in data set [4], the Stability result is given as “Stable”. Also, the metabolised at 24 h in data set [5] worked out at 1.1%. Further, the Activity in [9] is reported as 1250000000; in data set [17] it was “Active”. Moreover, in data set [12], the remaining at 1 h is more than 91%. Besides, the remaining at 10 min in data set [14] is less than 1.5%. In data set [16], the half-life is 60 days.

In the case of `C[C@]12CCC(=O)C[C@@H]1CC[C@@H]1[C@@H]2CC[C@]2(C)[C@@H](OC(=O)CCC(=O)O[C@H]3C[C@H](n4cc([125I])c(=O)[nH]c4=O)O[C@@H]3COP(=O)(O)O)CC[C@@H]12`, the remaining at 40 min, 20 uCi in data set [18] was determined as 60%. The Drug uptake in [19] is reported as 0.009 %ID; in [20] it was 30%; in [21], “tde”; in data set [22] it was 2.892 %ID; in data set [23], “Dose-dependent effect”; in data set [24], 0.013 %ID.

(Values after ChEMBL document CHEMBL1155242, “Radiolabeled 5-iodo-3'-O-(17beta-succinyl-5alpha-androstan-3-one)-2'-deoxyuridine and its 5'-monophosphate for imaging and therapy of androgen receptor-positive cancers: synthesis and biological evaluation” (J Med Chem, 2009).)
